Experimental data as given in ChEMBL document CHEMBL4368943 (J Med Chem, 2019).
Activity calls are given as the source filed them. The calls are words filed in the database; no cut-off is given here.

Legend:
[1] = target: T1, von Hippel-Lindau disease tumor suppressor/Estrogen receptor/Cullin-2 (Homo sapiens, UniProt P03372+P40337+Q13617); assay: Protac activity against VHL/cullin2/ERalpha in human MCF7 cells assessed as ERalpha degradation by measuring ER protein/GADPH ratio at 1 nM after 4 hrs by Western blot analysis relative to control; assay type: cell-based
Summary of the method: (§1)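 MCF-7 cells (DMEM, 10% FBS, passages 3−8) exposed 4 h. Lysed in RIPA with protease inhibitors; equal protein on 10% SDS-PAGE, PVDF, anti-ERα blot. Membranes stripped and reprobed for GAPDH. ERα/GAPDH ratio normalized to DMSO = 100; DC50 from densitometry of the dose series.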
Target sequence in this assay (P03372 whole entry, looked up): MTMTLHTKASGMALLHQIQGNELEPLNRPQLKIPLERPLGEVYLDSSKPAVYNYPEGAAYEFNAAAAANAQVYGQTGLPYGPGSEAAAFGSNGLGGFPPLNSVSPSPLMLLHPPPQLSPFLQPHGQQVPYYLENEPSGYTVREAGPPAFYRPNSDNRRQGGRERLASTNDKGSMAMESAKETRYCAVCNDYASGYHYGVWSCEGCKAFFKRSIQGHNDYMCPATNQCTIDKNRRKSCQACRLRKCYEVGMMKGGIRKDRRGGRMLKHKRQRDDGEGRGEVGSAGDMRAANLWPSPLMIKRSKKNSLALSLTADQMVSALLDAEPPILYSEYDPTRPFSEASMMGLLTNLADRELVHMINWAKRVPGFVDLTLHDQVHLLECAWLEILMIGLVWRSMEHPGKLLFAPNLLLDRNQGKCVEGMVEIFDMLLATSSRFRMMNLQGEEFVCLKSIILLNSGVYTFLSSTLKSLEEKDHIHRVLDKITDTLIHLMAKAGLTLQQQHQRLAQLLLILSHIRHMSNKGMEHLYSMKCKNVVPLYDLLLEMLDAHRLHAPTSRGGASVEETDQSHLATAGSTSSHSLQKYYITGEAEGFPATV
Target sequence in this assay (P40337 whole entry, looked up): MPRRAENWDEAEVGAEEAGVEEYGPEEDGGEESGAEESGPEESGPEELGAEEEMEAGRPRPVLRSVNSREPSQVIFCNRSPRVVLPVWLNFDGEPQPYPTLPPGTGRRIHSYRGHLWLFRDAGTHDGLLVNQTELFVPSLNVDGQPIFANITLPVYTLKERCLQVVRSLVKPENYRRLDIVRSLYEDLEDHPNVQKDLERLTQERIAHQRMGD
Target sequence in this assay (Q13617 whole entry, looked up): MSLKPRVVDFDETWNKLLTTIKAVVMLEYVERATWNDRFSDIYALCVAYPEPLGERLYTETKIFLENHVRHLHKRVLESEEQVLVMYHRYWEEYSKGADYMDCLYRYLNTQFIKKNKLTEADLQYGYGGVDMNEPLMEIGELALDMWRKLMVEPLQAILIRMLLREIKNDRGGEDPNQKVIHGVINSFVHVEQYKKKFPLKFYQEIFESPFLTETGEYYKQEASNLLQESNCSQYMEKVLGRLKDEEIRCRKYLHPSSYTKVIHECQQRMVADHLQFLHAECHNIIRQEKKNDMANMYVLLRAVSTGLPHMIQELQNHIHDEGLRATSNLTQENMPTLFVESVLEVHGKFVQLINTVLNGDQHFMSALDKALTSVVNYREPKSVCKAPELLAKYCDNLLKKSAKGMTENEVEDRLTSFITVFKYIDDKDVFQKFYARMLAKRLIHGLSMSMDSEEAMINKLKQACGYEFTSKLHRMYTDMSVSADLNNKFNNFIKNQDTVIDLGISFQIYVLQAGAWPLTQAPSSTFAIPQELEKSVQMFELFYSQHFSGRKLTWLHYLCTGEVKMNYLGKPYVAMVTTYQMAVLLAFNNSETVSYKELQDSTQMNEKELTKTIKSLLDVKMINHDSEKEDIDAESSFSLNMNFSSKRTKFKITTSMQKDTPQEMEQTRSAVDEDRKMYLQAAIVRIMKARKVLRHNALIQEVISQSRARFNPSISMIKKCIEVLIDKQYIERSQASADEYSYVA

[2] = target: T1, von Hippel-Lindau disease tumor suppressor/Estrogen receptor/Cullin-2; assay: Protac activity against VHL/cullin2/ERalpha in human MCF7 cells assessed as ERalpha degradation by measuring ER protein/GADPH ratio at 10 nM after 4 hrs by Western blot analysis relative to control; assay type: cell-based; summary of the method: as §1
Target sequence in this assay (P03372 whole entry, looked up): as the sequence (P03372 whole entry, looked up) above
Target sequence in this assay (P40337 whole entry, looked up): as the sequence (P40337 whole entry, looked up) above
Target sequence in this assay (Q13617 whole entry, looked up): as the sequence (Q13617 whole entry, looked up) above

[3] = target: T1, von Hippel-Lindau disease tumor suppressor/Estrogen receptor/Cullin-2; assay: Protac activity against VHL/cullin2/ERalpha in human MCF7 cells assessed as ERalpha degradation by measuring ER protein/GADPH ratio at 100 nM after 4 hrs by Western blot analysis relative to control; assay type: cell-based; summary of the method: as §1
Target sequence in this assay (P03372 whole entry, looked up): as the sequence (P03372 whole entry, looked up) above
Target sequence in this assay (P40337 whole entry, looked up): as the sequence (P40337 whole entry, looked up) above
Target sequence in this assay (Q13617 whole entry, looked up): as the sequence (Q13617 whole entry, looked up) above

[4] = target: T1, von Hippel-Lindau disease tumor suppressor/Estrogen receptor/Cullin-2; assay: Protac activity against VHL/cullin2/ERalpha in human MCF7 cells assessed as ERalpha degradation by measuring ER protein/GADPH ratio at 1000 nM after 4 hrs by Western blot analysis relative to control; assay type: cell-based; summary of the method: as §1
Target sequence in this assay (P03372 whole entry, looked up): as the sequence (P03372 whole entry, looked up) above
Target sequence in this assay (P40337 whole entry, looked up): as the sequence (P40337 whole entry, looked up) above
Target sequence in this assay (Q13617 whole entry, looked up): as the sequence (Q13617 whole entry, looked up) above

[5] = target: T1, von Hippel-Lindau disease tumor suppressor/Estrogen receptor/Cullin-2; assay: Protac activity against VHL/cullin2/ERalpha in human MCF7 cells assessed as ERalpha degradation after 4 hrs by Western blot analysis; assay type: cell-based; summary of the method: as §1
Target sequence in this assay (P03372 whole entry): as the sequence (P03372 whole entry, looked up) above
Target sequence in this assay (P40337 whole entry): as the sequence (P40337 whole entry, looked up) above
Target sequence in this assay (Q13617 whole entry): as the sequence (Q13617 whole entry, looked up) above

[6] = target: T1, von Hippel-Lindau disease tumor suppressor/Estrogen receptor/Cullin-2; assay: Protac activity against VHL/cullin2/ERalpha in human MCF7 cells assessed as ERalpha degradation by measuring ER protein/GAPDH ratio at 0.03 nM after 4 hrs by Western blot analysis relative to control; assay type: cell-based; summary of the method: as §1
Target sequence in this assay (P03372 whole entry, looked up): as the sequence (P03372 whole entry, looked up) above
Target sequence in this assay (P40337 whole entry, looked up): as the sequence (P40337 whole entry, looked up) above
Target sequence in this assay (Q13617 whole entry, looked up): as the sequence (Q13617 whole entry, looked up) above

[7] = target: T1, von Hippel-Lindau disease tumor suppressor/Estrogen receptor/Cullin-2; assay: Protac activity against VHL/cullin2/ERalpha in human MCF7 cells assessed as ERalpha degradation by measuring ER protein/GAPDH ratio at 0.3 nM after 4 hrs by Western blot analysis relative to control; assay type: cell-based; summary of the method: as §1
Target sequence in this assay (P03372 whole entry, looked up): as the sequence (P03372 whole entry, looked up) above
Target sequence in this assay (P40337 whole entry, looked up): as the sequence (P40337 whole entry, looked up) above
Target sequence in this assay (Q13617 whole entry, looked up): as the sequence (Q13617 whole entry, looked up) above

[8] = target: T1, von Hippel-Lindau disease tumor suppressor/Estrogen receptor/Cullin-2; assay: Protac activity against VHL/cullin2/ERalpha in human MCF7 cells assessed as ERalpha degradation by measuring ER protein/GAPDH ratio at 0.6 nM after 4 hrs by Western blot analysis relative to control; assay type: cell-based; summary of the method: as §1
[9] = target: T1, von Hippel-Lindau disease tumor suppressor/Estrogen receptor/Cullin-2; assay: Protac activity against VHL/cullin2/ERalpha in human MCF7 cells assessed as ERalpha degradation by measuring ER protein/GAPDH ratio at 5 nM after 4 hrs by Western blot analysis relative to control; assay type: cell-based; summary of the method: as §1
[10] = target: T1, von Hippel-Lindau disease tumor suppressor/Estrogen receptor/Cullin-2; assay: Protac activity against VHL/cullin2/ERalpha in human MCF7 cells assessed as ERalpha degradation by measuring ER protein/GAPDH ratio at 30 nM after 4 hrs by Western blot analysis relative to control; assay type: cell-based; summary of the method: as §1
[11] = target: T1, von Hippel-Lindau disease tumor suppressor/Estrogen receptor/Cullin-2; assay: Protac activity against VHL/cullin2/ERalpha in human MCF7 cells assessed as ERalpha degradation by measuring ER protein/GAPDH ratio at 300 nM after 4 hrs by Western blot analysis relative to control; assay type: cell-based; summary of the method: as §1
[12] = target: T1, von Hippel-Lindau disease tumor suppressor/Estrogen receptor/Cullin-2; assay: Protac activity against VHL/cullin2/ERalpha in human T47D cells assessed as ERalpha degradation by measuring ER protein/GAPDH ratio at 0.03 nM after 4 hrs by Western blot analysis relative to control; assay type: cell-based
Summary of the method: (§2)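 T47D cells (DMEM, 10% FBS, passages 3−8) exposed 4 h over a dose series. RIPA lysates, equal protein, 10% SDS-PAGE, anti-ERα Western blot. ERα band density normalized to GAPDH; DC50 derived from the quantified dose–response.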

[13] = target: T1, von Hippel-Lindau disease tumor suppressor/Estrogen receptor/Cullin-2; assay: Protac activity against VHL/cullin2/ERalpha in human T47D cells assessed as ERalpha degradation by measuring ER protein/GAPDH ratio at 0.1 nM after 4 hrs by Western blot analysis relative to control; assay type: cell-based; summary of the method: as §2
[14] = target: T1, von Hippel-Lindau disease tumor suppressor/Estrogen receptor/Cullin-2; assay: Protac activity against VHL/cullin2/ERalpha in human T47D cells assessed as ERalpha degradation by measuring ER protein/GAPDH ratio at 0.3 nM after 4 hrs by Western blot analysis relative to control; assay type: cell-based; summary of the method: as §2
[15] = target: T1, von Hippel-Lindau disease tumor suppressor/Estrogen receptor/Cullin-2; assay: Protac activity against VHL/cullin2/ERalpha in human T47D cells assessed as ERalpha degradation by measuring ER protein/GAPDH ratio at 0.6 nM after 4 hrs by Western blot analysis relative to control; assay type: cell-based; summary of the method: as §2
[16] = target: T1, von Hippel-Lindau disease tumor suppressor/Estrogen receptor/Cullin-2; assay: Protac activity against VHL/cullin2/ERalpha in human T47D cells assessed as ERalpha degradation by measuring ER protein/GAPDH ratio at 1 nM after 4 hrs by Western blot analysis relative to control; assay type: cell-based; summary of the method: as §2
[17] = target: T1, von Hippel-Lindau disease tumor suppressor/Estrogen receptor/Cullin-2; assay: Protac activity against VHL/cullin2/ERalpha in human T47D cells assessed as ERalpha degradation by measuring ER protein/GAPDH ratio at 5 nM after 4 hrs by Western blot analysis relative to control; assay type: cell-based; summary of the method: as §2
[18] = target: T1, von Hippel-Lindau disease tumor suppressor/Estrogen receptor/Cullin-2; assay: Protac activity against VHL/cullin2/ERalpha in human T47D cells assessed as ERalpha degradation by measuring ER protein/GAPDH ratio at 10 nM after 4 hrs by Western blot analysis relative to control; assay type: cell-based; summary of the method: as §2
[19] = target: T1, von Hippel-Lindau disease tumor suppressor/Estrogen receptor/Cullin-2; assay: Protac activity against VHL/cullin2/ERalpha in human T47D cells assessed as ERalpha degradation by measuring ER protein/GAPDH ratio at 30 nM after 4 hrs by Western blot analysis relative to control; assay type: cell-based; summary of the method: as §2
[20] = target: T1, von Hippel-Lindau disease tumor suppressor/Estrogen receptor/Cullin-2; assay: Protac activity against VHL/cullin2/ERalpha in human T47D cells assessed as ERalpha degradation by measuring ER protein/GAPDH ratio at 100 nM after 4 hrs by Western blot analysis relative to control; assay type: cell-based; summary of the method: as §2
[21] = target: T1, von Hippel-Lindau disease tumor suppressor/Estrogen receptor/Cullin-2; assay: Protac activity against VHL/cullin2/ERalpha in human T47D cells assessed as ERalpha degradation by measuring ER protein/GAPDH ratio at 300 nM after 4 hrs by Western blot analysis relative to control; assay type: cell-based; summary of the method: as §2
[22] = target: T1, von Hippel-Lindau disease tumor suppressor/Estrogen receptor/Cullin-2; assay: Protac activity against VHL/cullin2/ERalpha in human T47D cells assessed as ERalpha degradation by measuring ER protein/GAPDH ratio at 1000 nM after 4 hrs by Western blot analysis relative to control; assay type: cell-based; summary of the method: as §2
[23] = target: T1, von Hippel-Lindau disease tumor suppressor/Estrogen receptor/Cullin-2; assay: Protac activity against VHL/cullin2/ERalpha in human T47D cells assessed as ERalpha degradation after 4 hrs by Western blot analysis; assay type: cell-based; summary of the method: as §2
Target sequence in this assay (P03372 whole entry): as the sequence (P03372 whole entry, looked up) above
Target sequence in this assay (P40337 whole entry): as the sequence (P40337 whole entry, looked up) above
Target sequence in this assay (Q13617 whole entry): as the sequence (Q13617 whole entry, looked up) above

[24] = target: T1, von Hippel-Lindau disease tumor suppressor/Estrogen receptor/Cullin-2; assay: Protac activity against VHL/cullin2/ERalpha in human MCF7 cells assessed as ERalpha degradation by measuring reduction in ER protein level at 30 nM after 1 hr by Western blot analysis relative to control; assay type: cell-based; parameters: scale not given: the % may be the effect or the level left
Summary of the method: (§3)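 Time course: cells given 30 nM degrader and harvested at time points from 1 h up to 24 h. ERα assessed by Western blot against a GAPDH loading control, with levels taken relative to DMSO.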

[25] = target: T1, von Hippel-Lindau disease tumor suppressor/Estrogen receptor/Cullin-2; assay: Protac activity against VHL/cullin2/ERalpha in human MCF7 cells assessed as ERalpha degradation by measuring reduction in ER protein level at 30 nM after 3 hrs by Western blot analysis relative to control; assay type: cell-based; parameters: scale not given: the % may be the effect or the level left; summary of the method: as §3
[26] = target: T1, von Hippel-Lindau disease tumor suppressor/Estrogen receptor/Cullin-2; assay: Protac activity against VHL/cullin2/ERalpha in human T47D cells assessed as ERalpha degradation by measuring reduction in ER protein level at 30 nM after 1 to 3 hrs by Western blot analysis relative to control; assay type: cell-based; summary of the method: as §3
[27] = target: T1, von Hippel-Lindau disease tumor suppressor/Estrogen receptor/Cullin-2; assay: Protac activity against VHL/cullin2/ERalpha in human MCF7 cells assessed as ERalpha degradation by measuring reduction in ER protein level pre-treated with raloxifene for 2 hrs followed by compound exposure at 30 nM for 4 hrs by Western blot analysis; assay type: cell-based
[28] = system: MCF7; assay: Inhibition of cell growth in human MCF7 cells after 4 days by wst-8-based colorimetric analysis; assay type: functional; conditions: MCF7, 96 h
Summary of the method: (§4)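 Cells seeded at 1500/well overnight, then exposed to graded compound doses for 4 days. Growth read by colorimetric WST-8 assay. GI50 from fitted curves. MCF-7 cells were kept in DMEM, 10% FBS, passages 3−8; human mammary epithelial cells were run the same way.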

[29] = system: MCF7; assay: Inhibition of cell growth in human MCF7 cells after 4 days by wst-8-based colorimetric analysis relative to control; assay type: functional; summary of the method: as §4
[30] = system: MDA-MB-231; assay: Inhibition of cell growth in human MDA-MB-231 cells at 10^-13 to 10^-5 M after 4 days by wst-8-based colorimetric analysis; assay type: functional
[31] = Inhibition of cell growth in primary human mammary epithelial cells at 10^-13 to 10^-6 M after 4 days by wst-8-based colorimetric analysis; conditions: 96 h; summary of the method: as §4
[32] = system: MCF7; assay: Antiproliferative activity against human MCF7 cells at 10 to 300 nM after 5 days by crystal violet staining based assay; assay type: functional, cell-based
Summary of the method: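 MCF-7 cells in DMEM with 10% FBS and penicillin/streptomycin, passages 3−8, exposed to compounds at 10, 100 and 300 nM for 5 days, then fixed and stained with crystal violet.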

[33] = target: T1, von Hippel-Lindau disease tumor suppressor/Estrogen receptor/Cullin-2; assay: Protac activity against VHL/cullin2/ERalpha in human MCF7 cells assessed as ERalpha degradation by measuring ER protein/GAPDH ratio at 0.1 nM after 4 hrs by Western blot analysis relative to control; assay type: cell-based; summary of the method: as §1
[34] = target: T1, von Hippel-Lindau disease tumor suppressor/Estrogen receptor/Cullin-2; assay: Protac activity against VHL/cullin2/ERalpha in human MCF7 cells assessed as ERalpha degradation by measuring reduction in ER protein level pre-treated with carfilzomib for 2 hrs followed by compound exposure at 30 nM for 4 hrs by Western blot analysis; assay type: cell-based
[35] = target: T1, von Hippel-Lindau disease tumor suppressor/Estrogen receptor/Cullin-2; assay: Protac activity against VHL/cullin2/ERalpha in human T47D cells assessed as ERalpha degradation by measuring reduction in ER protein level at 30 nM after 1 to 24 hrs hrs by Western blot analysis relative to control; assay type: cell-based; summary of the method: as §3

In the case of `CCN(CCCCCOCC(=O)N[C@H](C(=O)N1C[C@H](O)C[C@H]1C(=O)N[C@@H](C)c1ccc(-c2scnc2C)cc1)C(C)(C)C)CCOc1ccc(C(=O)c2c(-c3ccc(O)cc3)sc3cc(O)ccc23)cc1`, the Ratio [1] is reported as 8, the Ratio [2] is reported as 0.3 and the Ratio [3] is reported as 0.3. It also gave a Ratio [4] of 13, a DC50 [5] of 0.17 nM and a Ratio [6] of 84. It also gave a Ratio [7] of 28, a Ratio [8] of 12 and a Ratio [9] of 0.3. The Ratio [10] was 0.3, the Ratio [11] was 0.3 and the Ratio [12] was 84. The Ratio [13] was 73, the Ratio [14] was 62 and the Ratio [15] was 58. The Ratio [16] was 33, the Ratio [17] was 4 and the Ratio [18] was 3. For the same molecule, the Ratio [19] was 2, the Ratio [20] was 4 and the Ratio [21] was 6. The Ratio [22] was 25, the DC50 [23] was 0.43 nM and the Activity [24] was greater than 80%. The Activity [25] was 100%, the Activity [26] was “Active” and the Activity [27] was “inactive”. The GI50 [28] was 0.77 nM, the Imax [29] was 57.5% and the “growth inhibition (GI)” value [30] was “inactive”. The Activity [31] was “Non-Toxic”, the Activity [32] was “Active” and the Ratio [33] was 76. For the same molecule, the Activity [34] was “inactive” and the Activity [35] was “Active”.
